Test results taken from ChEMBL document CHEMBL4725428 (ACS Med Chem Lett, 2020).
Calls of active or inactive are those of the source. No cut-off for these calls is given here.

Key:
[1] = biological target: T1, Protein cereblon/Focal adhesion kinase 1 (Homo sapiens, UniProt Q05397+Q96SW2); test: Protac activity at CRBN/FAK in human PA1 cells assessed as induction of FAK degradation at 1 nM incubated for 8 hrs by Western blot analysis relative to control; format: cell-based; settings: PA-1
Summary of the method: (§1)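 PA1 cells were treated at the indicated doses for 8 h, and FAK was quantified from immunoblots relative to untreated control. Data come from three independent experiments.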

[2] = biological target: T1, Protein cereblon/Focal adhesion kinase 1; test: Protac activity at CRBN/FAK in human PA1 cells assessed as induction of FAK degradation after 8 hrs by Western blot analysis; format: cell-based; settings: pa-1
Summary of the method: (§2)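 Each cell line was exposed to graded concentrations for 8 h, and FAK protein was detected by immunoblot. DC50 is the concentration giving half-maximal FAK degradation.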

[3] = biological target: T1, Protein cereblon/Focal adhesion kinase 1; test: Protac activity at CRBN/FAK in human MDA-MB-436 cells assessed as induction of FAK degradation after 8 hrs by Western blot analysis; format: cell-based; summary of the method: as §2
[4] = biological target: T1, Protein cereblon/Focal adhesion kinase 1; test: Protac activity at CRBN/FAK in human PA1 cells assessed as reduction FAK degradation at 1 to 100 nM after 8 hrs in presence of 5 uM carfilzomib; format: cell-based; settings: PA-1, dose nM 1-100, time 8.0 hrs
Summary of the method: (§3)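 To test proteasome dependence, PA1 cells received the degrader (1, 10 or 100 nM) for 8 h, either alone or together with MG132 (5 μM) or carfilzomib (5 μM). Each inhibitor was also given alone. FAK was assessed by immunoblot.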

[5] = biological target: T1, Protein cereblon/Focal adhesion kinase 1; test: Protac activity at CRBN/FAK in human PA1 cells assessed as FAK degradation at 1 to 100 nM after 8 hrs in presence of 10 uM PF562271; format: cell-based; settings: PA-1, dose nM 1-100, time 8.0 hrs
Summary of the method: (§4)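 For ligand competition, PA1 cells were treated for 8 h with the degrader (1, 10 or 100 nM) alone, or with excess CRBN ligand pomalidomide (10 μM) or FAK ligand PF562271 (10 μM), alone or combined. FAK was read by immunoblot.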

PA-1 = test: Antiproliferative activity against human PA1 cells assessed as effect on cell proliferation after 72 hrs by MTS assay; format: functional, cell-based
[6] = biological target: T1, Protein cereblon/Focal adhesion kinase 1; test: Protac activity at CRBN/FAK in human Ramos cells assessed as induction of FAK degradation after 8 hrs by Western blot analysis; format: cell-based; summary of the method: as §2
[7] = biological target: T2, Protein cereblon/Focal adhesion kinase 1 (Mus musculus) (UniProt P34152+Q8C7D2); test: Protac activity at CRBN/FAK in mouse TM3 cells assessed as reduction in FAK autophosphorylation at tyr 397 residue at 1 to 3000 nM after 8 hrs by Western blot analysis; format: cell-based; settings: dose nM 1-3000, time 8.0 hrs
Summary of the method: (§5)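 TM3 cells were treated at the indicated doses for 8 h, then immunoblotted for FAK phosphorylated at Tyr397.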

[8] = biological target: T2, Protein cereblon/Focal adhesion kinase 1 (Mus musculus); test: Protac activity at CRBN/FAK in mouse TM3 cells assessed as reduction in FAK autophosphorylation at tyr 397 residue at 100 nM after 1 hr by Western blot analysis relative to control; format: cell-based; parameters: scale not given: the % may be the effect or the level left
Summary of the method: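 In a time course, TM3 cells were exposed to 100 nM, and FAK and pFAK Tyr397 levels were followed by immunoblot at successive time points.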

[9] = biological target: T2, Protein cereblon/Focal adhesion kinase 1 (Mus musculus); test: Protac activity at CRBN/FAK in mouse TM3 cells assessed as reduction in FAK autophosphorylation at tyr 397 residue at <1 nM after 8 hrs by Western blot analysis; format: cell-based; settings: dose nM <1, time 8.0 hrs; summary of the method: as §5
[10] = biological target: T1, Protein cereblon/Focal adhesion kinase 1; test: Protac activity at CRBN/FAK in human PA1 cells assessed as FAK degradation at 1 to 100 nM after 8 hrs in presence of 10 uM pomalidomide; format: cell-based; settings: PA-1, dose nM 1-100, time 8.0 hrs; summary of the method: as §4
[11] = biological target: T1, Protein cereblon/Focal adhesion kinase 1; test: Protac activity at CRBN/FAK in human PA1 cells assessed as reduction FAK degradation at 1 to 100 nM after 8 hrs in presence of 5 uM MG132; format: cell-based; settings: PA-1, dose nM 1-100, time 8.0 hrs; summary of the method: as §3
Ramos = test: Antiproliferative activity against human Ramos cells assessed as effect on cell proliferation after 72 hrs by MTS assay; format: functional, cell-based
[12] = biological target: T1, Protein cereblon/Focal adhesion kinase 1; test: Protac activity at CRBN/FAK in human PA1 cells assessed as induction of FAK degradation at 10 nM incubated for 8 hrs by Western blot analysis relative to control; format: cell-based; settings: PA-1; summary of the method: as §1
[13] = biological target: Protein cereblon/Focal adhesion kinase 1 (Mus musculus, UniProt P34152+Q8C7D2); test: Protac activity at CRBN/FAK in mouse TM3 cells assessed as induction of FAK degradation after 8 hrs by Western blot analysis; format: cell-based; summary of the method: as §2
TM3 = test: Antiproliferative activity against mouse TM3 cells assessed as effect on cell proliferation after 72 hrs by MTS assay; format: functional, cell-based
[14] = biological target: T1, Protein cereblon/Focal adhesion kinase 1; test: Protac activity at CRBN/FAK in human LNCAP cells assessed as induction of FAK degradation after 8 hrs by Western blot analysis; format: cell-based; summary of the method: as §2
LNCaP = test: Antiproliferative activity against human LNCAP cells assessed as effect on cell proliferation after 72 hrs by MTS assay; format: functional, cell-based
MDA-MB-436 = test: Antiproliferative activity against human MDA-MB-436 cells assessed as effect on cell proliferation after 72 hrs by MTS assay; format: functional, cell-based

Row | Structure (SMILES) | Activity [1] [%] | Activity [12] [%] | also measured
1 | CN(c1ncccc1CNc1nc(Nc2ccc(NC(=O)c3cn(CCOCCOCCNc4cccc5c4C(=O)N(C4CCC(=O)NC4=O)C5=O)nn3)cc2)ncc1C(F)(F)F)S(C)(=O)=O (stereo not given) | 90 | 99 | DC50 [2]: 80 pM; DC50 [3]: 330 pM; Activity [4]: inactive; Activity [5]: inactive; Activity (PA-1): inactive; DC50 [6]: 40 pM; Activity [7]: Active; Activity [8]: > 50%; Activity [9]: Active; Activity [10]: inactive; Activity [11]: inactive; Activity (Ramos): inactive; DC50 [13]: 310 pM; Activity (TM3): inactive; DC50 [14]: 370 pM; Activity (LNCaP): inactive; Activity (MDA-MB-436): inactive
2 | CN(c1nccnc1CNc1nc(Nc2ccc(C(=O)NCc3cn(CCOCCOCCOCCNc4cccc5c4C(=O)N(C4CCC(=O)NC4=O)C5=O)nn3)cc2)ncc1C(F)(F)F)S(C)(=O)=O (stereo not given) | 5 | 22 | –
3 | CN(c1ncccc1CNc1nc(Nc2ccc(NC(=O)c3cn(CCCCCOCC#Cc4cccc5c4C(=O)N(C4CCC(=O)NC4=O)C5=O)nn3)cc2)ncc1C(F)(F)F)S(C)(=O)=O (stereo not given) | 62 | 90 | –
4 | CN(c1ncccc1CNc1ncc(C(F)(F)F)c(Nc2ccc(NC(=O)c3cn(CCOCCNc4cccc5c4C(=O)N(C4CCC(=O)NC4=O)C5=O)nn3)cc2)n1)S(C)(=O)=O (stereo not given) | 0 | 0 | –
5 | CN(c1ncccc1CNc1nc(Nc2ccc(NC(=O)c3cn(CCOCCOCCOCCOCCNc4cccc5c4C(=O)N(C4CCC(=O)NC4=O)C5=O)nn3)cc2)ncc1C(F)(F)F)S(C)(=O)=O (stereo not given) | 30 | 82 | –
6 | CN(c1ncccc1CNc1nc(Nc2ccc(C(=O)NCc3cn(CCOCCOCCNc4cccc5c4C(=O)N(C4CCC(=O)NC4=O)C5=O)nn3)cc2)ncc1C(F)(F)F)S(C)(=O)=O (stereo not given) | 40 | 65 | –
7 | CN(c1nccnc1CNc1nc(Nc2ccc(NC(=O)c3cn(CCOCCOCCNc4cccc5c4C(=O)N(C4CCC(=O)NC4=O)C5=O)nn3)cc2)ncc1C(F)(F)F)S(C)(=O)=O (stereo not given) | 71 | 96 | –
8 | CN(c1ncccc1CNc1nc(Nc2ccc(NC(=O)c3cn(CCCCCCCCNc4cccc5c4C(=O)N(C4CCC(=O)NC4=O)C5=O)nn3)cc2)ncc1C(F)(F)F)S(C)(=O)=O (stereo not given) | 67 | 93 | –
9 | CN(c1nccnc1CNc1nc(Nc2ccc(C(=O)NCc3cn(CCOCCOCCNc4cccc5c4C(=O)N(C4CCC(=O)NC4=O)C5=O)nn3)cc2)ncc1C(F)(F)F)S(C)(=O)=O (stereo not given) | 32 | 60 | –
10 | CN(c1ncccc1CNc1nc(Nc2ccc(NC(=O)c3cn(CCCCCCCC#Cc4cccc5c4C(=O)N(C4CCC(=O)NC4=O)C5=O)nn3)cc2)ncc1C(F)(F)F)S(C)(=O)=O (stereo not given) | 62 | 90 | –
11 | CN(c1ncccc1CNc1nc(Nc2ccc(NC(=O)c3cn(CCCCCCCCCc4cccc5c4C(=O)N(C4CCC(=O)NC4=O)C5=O)nn3)cc2)ncc1C(F)(F)F)S(C)(=O)=O (stereo not given) | 40 | 85 | –
12 | CN(c1nccnc1CNc1nc(Nc2ccc(C(=O)NCc3cn(CCOCCNc4cccc5c4C(=O)N(C4CCC(=O)NC4=O)C5=O)nn3)cc2)ncc1C(F)(F)F)S(C)(=O)=O (stereo not given) | 37 | 71 | –
13 | CN(c1ncccc1CNc1nc(Nc2ccc(NC(=O)c3cn(CCOCCOCC#Cc4cccc5c4C(=O)N(C4CCC(=O)NC4=O)C5=O)nn3)cc2)ncc1C(F)(F)F)S(C)(=O)=O (stereo not given) | 62 | 90 | –
14 | CN(c1ncccc1CNc1nc(Nc2ccc(NC(=O)c3cn(CCCCCOCCCc4cccc5c4C(=O)N(C4CCC(=O)NC4=O)C5=O)nn3)cc2)ncc1C(F)(F)F)S(C)(=O)=O (stereo not given) | 85 | 95 | –
15 | CCN1C(=O)CCC(N2C(=O)c3cccc(NCCOCCOCCn4cc(C(=O)Nc5ccc(Nc6ncc(C(F)(F)F)c(NCc7cccnc7N(C)S(C)(=O)=O)n6)cc5)nn4)c3C2=O)C1=O (stereo not given) | 0 | 0 | –
16 | CN(c1ncccc1CNc1ncc(C(F)(F)F)c(Nc2ccc(NC(=O)c3cn(CCOCCOCCOCCNc4cccc5c4C(=O)N(C4CCC(=O)NC4=O)C5=O)nn3)cc2)n1)S(C)(=O)=O (stereo not given) | 0 | 0 | –
17 | CN(c1ncccc1CNc1nc(Nc2ccc(NC(=O)c3cn(CCOCCOCCCc4cccc5c4C(=O)N(C4CCC(=O)NC4=O)C5=O)nn3)cc2)ncc1C(F)(F)F)S(C)(=O)=O (stereo not given) | 62 | 90 | –
18 | CN(c1nccnc1CNc1nc(Nc2ccc(NC(=O)c3cn(CCOCCNc4cccc5c4C(=O)N(C4CCC(=O)NC4=O)C5=O)nn3)cc2)ncc1C(F)(F)F)S(C)(=O)=O (stereo not given) | 32 | 90 | –
19 | CN(c1ncccc1CNc1nc(Nc2ccc(NC(=O)c3cn(CCOCCOCCOCCNc4cccc5c4C(=O)N(C4CCC(=O)NC4=O)C5=O)nn3)cc2)ncc1C(F)(F)F)S(C)(=O)=O (stereo not given) | 46 | 94 | –
20 | CN(c1ncccc1CNc1nc(Nc2ccc(C(=O)NCc3cn(CCOCCNc4cccc5c4C(=O)N(C4CCC(=O)NC4=O)C5=O)nn3)cc2)ncc1C(F)(F)F)S(C)(=O)=O (stereo not given) | 55 | 81 | –
21 | CN(c1ncccc1CNc1nc(Nc2ccc(C(=O)NCc3cn(CCOCCOCCOCCNc4cccc5c4C(=O)N(C4CCC(=O)NC4=O)C5=O)nn3)cc2)ncc1C(F)(F)F)S(C)(=O)=O (stereo not given) | 10 | 30 | –
22 | CN(c1ncccc1CNc1ncc(C(F)(F)F)c(Nc2ccc(NC(=O)c3cn(CCOCCOCCNc4cccc5c4C(=O)N(C4CCC(=O)NC4=O)C5=O)nn3)cc2)n1)S(C)(=O)=O (stereo not given) | 0 | 2 | –
23 | CN(c1ncccc1CNc1nc(Nc2ccc(NC(=O)c3cn(CCOCCNc4cccc5c4C(=O)N(C4CCC(=O)NC4=O)C5=O)nn3)cc2)ncc1C(F)(F)F)S(C)(=O)=O (stereo not given) | 40 | 92 | –
24 | CN(c1nccnc1CNc1nc(Nc2ccc(NC(=O)c3cn(CCOCCOCCOCCNc4cccc5c4C(=O)N(C4CCC(=O)NC4=O)C5=O)nn3)cc2)ncc1C(F)(F)F)S(C)(=O)=O (stereo not given) | 35 | 92 | –
